From ChEMBL document CHEMBL1146656, “The monoethyl ester of meconic acid is an active site inhibitor of HCV NS5B RNA-dependent RNA polymerase” (Bioorg Med Chem Lett, 2004) come the findings set out here.

A value given as a limit tells only on which side of the number the result lay.

The target of assay [1] is T1, RNA-directed RNA polymerase (Hepacivirus hominis, UniProt O39930). As to the kind of experiment: Inhibitory potency against NS5B HCV polymerase. In a few lines:
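NS5BΔC55 (C-terminal 55-residue truncation) expressed in E. coli and purified to homogeneity, used at 5 nM in 20 mM Tris/HCl pH 7.5, 0.05% Triton X-100, 2% glycerol, 50 mM NaCl, 1 mM DTT, 5 mM MgCl2. Enzyme preincubated 20 min at 23 °C with poly(rA)/oligo(rU) (20 µg/mL final). Started with 10 µM 3H-UTP, 30 min at 23 °C. Acid-insoluble radioactivity counted. IC50 from three-parameter logistic fit; mean of 2–4 experiments.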

For another assay, the system named is Hepatitis C virus. In words: Tested for inhibition of HCV RNA replication in a cell-basedassay; No significant inhibition. It is filed as functional, organism-based, Hepacivirus hominis.
Assay [2] has as its target T1, RNA-directed RNA polymerase. As to the kind of experiment: Inhibitory potency of compound in presence of Mn2+ ion against NS5B HCV polymerase.
The target is the same in assay [3]. In words: Inhibitory potency of compound in presence of Mg2+ ion against NS5B HCV polymerase. Put shortly:
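NS5B with C-terminal 55-residue truncation (ΔC55), expressed in E. coli and purified; 5 nM enzyme in 20 mM Tris/HCl pH 7.5, 0.05% Triton X-100, 2% glycerol, 50 mM NaCl, 1 mM DTT, 5 mM MgCl2. Enzyme preincubated 20 min at 23 °C with poly(rA)/oligo(rU) (20 µg/mL final). Started with 10 µM 3H-UTP, 30 min at 23 °C. Acid-insoluble radioactivity measured; IC50 from three-parameter logistic fit; mean of 2–4 experiments.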

The target is the same in assay [4]. In words: Ability of compound to displace [3H]-DKA from NS5B HCV polymerase by 50%.

What is called IC50 is the concentration that inhibits the measured activity by half. For orientation: EC50 means the concentration that produces a half-maximal response. Lower therefore signals greater potency.

T1 sequence (O39930 whole entry, the tested form may be a part): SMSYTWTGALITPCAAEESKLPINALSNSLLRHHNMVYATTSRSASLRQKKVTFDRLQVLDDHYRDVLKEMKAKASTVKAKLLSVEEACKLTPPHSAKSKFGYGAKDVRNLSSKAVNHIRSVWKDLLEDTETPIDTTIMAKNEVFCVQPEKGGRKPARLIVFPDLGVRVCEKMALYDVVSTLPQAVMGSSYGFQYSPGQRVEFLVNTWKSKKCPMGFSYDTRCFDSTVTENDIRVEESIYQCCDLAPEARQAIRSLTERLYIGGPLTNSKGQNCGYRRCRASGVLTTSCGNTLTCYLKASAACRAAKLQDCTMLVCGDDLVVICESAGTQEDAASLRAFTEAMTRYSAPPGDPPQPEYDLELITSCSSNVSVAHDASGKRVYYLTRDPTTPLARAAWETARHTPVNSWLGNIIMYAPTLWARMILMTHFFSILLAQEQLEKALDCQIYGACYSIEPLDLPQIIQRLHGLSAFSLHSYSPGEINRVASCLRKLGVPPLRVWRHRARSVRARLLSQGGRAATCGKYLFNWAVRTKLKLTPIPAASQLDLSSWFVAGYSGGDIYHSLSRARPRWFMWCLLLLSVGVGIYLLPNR

`CCN(CC)C(=O)c1cc(=O)c(O)c(C(=O)O)o1`: in assay [1], the half-inhibitory concentration (IC50) was greater than 100 µM. In the assay on Hepatitis C virus, this molecule gave a concentration giving a half-maximal response (EC50) greater than 50 µM.

In assay [1], `O=C(O)c1occc(=O)c1O` came in with an IC50 of 51 µM. The molecule further yielded a half-maximal effective concentration (EC50) with Hepatitis C virus greater than 50 µM.

As to `O=C(O)c1cc(=O)c(O)c(C(=O)O)o1`, the concentration for half-maximal inhibition (IC50) in assay [2] was 18 µM; in assay [1], greater than 100 µM; in assay [3], greater than 100 µM. This molecule registered an EC50 in the assay on Hepatitis C virus of 50 µM.

For the molecule `CCOC(=O)c1cc(=O)c(O)c(C(=O)O)o1`, the figures for the half-maximal inhibitory concentration (IC50) in assay [2], in assay [1] and in assay [3] were 0.165 µM, 2.25 µM and 2.25 µM, respectively. Besides, the DC50 in assay [4] came to 1.2 µM. The molecule also had a concentration giving a half-maximal response (EC50) with Hepatitis C virus greater than 50 µM.

In assay [1], `COC(=O)c1oc(C(=O)O)cc(=O)c1O` showed a half-maximal inhibitory concentration (IC50) greater than 100 µM. Moreover, the concentration giving a half-maximal response (EC50) in the assay with Hepatitis C virus is greater than 50 µM.

In turn, `O=C(O)c1oc(COCc2ccccc2)cc(=O)c1O` showed an IC50 in assay [1] greater than 100 µM. Moreover, the EC50 in the assay on Hepatitis C virus is greater than 50 µM.

Take `CCOC(=O)c1cc(=O)c(O)c(C(=O)OCC)o1`: the half-maximal inhibitory concentration (IC50) was 4 µM in assay [2], greater than 100 µM in assay [1] and greater than 100 µM in assay [3]. Moreover, the EC50 with Hepatitis C virus is greater than 50 µM.

Molecule `O=C(O)C(=O)/C=C(\O)c1ccccc1` displayed a DC50 in assay [4] of 0.3 µM. The molecule further came in with an EC50 in the assay on Hepatitis C virus greater than 50 µM.

As for `CCOC(=O)c1cc(=O)c(O)co1`, the IC50 in assay [1] is greater than 100 µM. Also, the EC50 in the assay with Hepatitis C virus is greater than 50 µM.

On to `CCNC(=O)c1cc(=O)c(O)c(C(=O)O)o1`, for which, in assay [1], the IC50 was determined as 24 µM. The EC50 in the assay on Hepatitis C virus was greater than 50 µM.

For the molecule `CCOCc1cc(=O)c(O)c(C(=O)O)o1`, the results for the half-maximal inhibitory concentration (IC50) in assay [2], in assay [1] and in assay [3] were 0.8 µM, 16.2 µM and 16.2 µM, respectively. In addition, the EC50 with Hepatitis C virus was greater than 50 µM.

In the case of `CC(C)(C)OC(=O)c1cc(=O)c(O)c(C(=O)O)o1`, the half-inhibitory concentration (IC50) in assay [1] amounted to 36 µM. In the assay on Hepatitis C virus, this molecule came in with an EC50 greater than 50 µM.

In the case of `O=C(O)c1oc2ccccc2c(=O)c1O`, the half-maximal inhibitory concentration (IC50) was 1.9 µM in assay [2] and 23 µM in assay [3]. The EC50 with Hepatitis C virus was greater than 50 µM.
